Common to all, as to assay: cell viability loss in multiple lines – CellTiter-Glo ATP luminescence, multiple timepoints, mechanism study for HRAS target identification project, profiling panel (AID 652139)
Holding throughout (settings): Cancer/normal cell panel viability
In general terms: ATP-based viability assays read luminescence as a measure of living cells.

For assay [1], the system named is HT-29. Put shortly:
(§1)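 Test system: human tumour lines plus mouse C2C12 and HUVEC; schedule: overnight preculture, multiple exposures incl. 24, 48 h, all 37 °C; signal: ATP luminescence (CellTiter-Glo)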

Assay [2] relates to HeLA. Summed up:
as §1

In assay [3] the test system is LOX-IMVI. Summed up:
as §1

Assay [4] has as its system U-251. Summed up:
as §1

The test system of assay [5] is SNB-75. Summed up: as §1
Assay [6] has as its system C2C12. Summed up: as §1
Assay [7] relates to SR. Put shortly: as §1
The subject of assay [8] is CCRF-CEM. Summed up: as §1
The test system of assay [9] is SNB-19. Put shortly:
as §1

Assay [10] concerns HUVEC. Summed up: as §1

Inconclusive results are not listed. The source made the active and inactive calls. No rule for the calls is given here. Some results are limits rather than exact numbers.

This note sets out measurements from PubChem BioAssay AID652139 (Broad Institute, 2013).

Take `COC(=O)c1ccc([C@@H]2c3[nH]c4ccccc4c3C[C@@H](C(=O)OC)N2C(=O)CCl)cc1`: the AC50 (commonly the midpoint of the concentration-response curve, whichever way the signal moves) was 177 nM in assay [1]; 573 nM in assay [2]; 31 nM in [3]; 1060 nM in assay [4]; 355 nM in [5]; 101 nM in assay [6]. In addition, the AC50 was 32.9 nM in assay [7] and 82.8 nM in assay [8].

Turning to `C#CCCCC(=O)NCCOCCOCCOc1ccc(N(C(=O)CCl)C(C(=O)NCCc2ccccc2)c2cccs2)cc1Cl` (centres undefined), the AC50 in assay [1] was 2860 nM; in [2] it was 4490 nM; in assay [3] it was 421 nM; in [4], 6810 nM; in assay [5], 3560 nM; in [6] it was 5420 nM. Further, the AC50 in [9] is 4450 nM; in [7], 885 nM; in assay [8], 1340 nM.

As for `COc1ccc(N(C(=O)CCl)C(C(=O)NCCc2ccccc2)c2cccs2)cc1Cl` (centres undefined), the AC50 in [1] is 162 nM; in assay [10], 8940 nM; in assay [2], 547 nM; in [3] it was 40.5 nM; in assay [4] it was 896 nM; in assay [5], 286 nM. Besides, the AC50 is 842 nM in [6], 1170 nM in assay [9], 61.8 nM in assay [7] and 119 nM in assay [8].

As to `Cc1onc(C(=O)N2CCN(C(c3ccncc3)c3ccncc3)CC2)c1[N+](=O)[O-]`, the result in assay [1], in [10], in assay [2], in [3], in assay [4] and in [5] was inactive. For the same compound, the outcome in assay [6], in [9], in assay [7] and in assay [8] was inactive.

In the case of `CCC(=O)N(c1ccc(OC)c(Cl)c1)C(C(=O)NCCc1ccccc1)c1cccs1` (centres undefined), the AC50 in [1] and in assay [2] was > 70000 nM (inactive) throughout. Further, the outcome in assay [3], in assay [4] and in assay [9] was inactive.

Regarding `CC(C)(C)OC(=O)NCCOCCOCCOc1ccc(N(C(=O)CCl)C(C(=O)NCCc2ccccc2)c2cccs2)cc1Cl` (centres undefined), the AC50 was 457 nM in [1]; 13700 nM in [10]; 650 nM in assay [2]; 83.4 nM in assay [3]; 1350 nM in [4]; 686 nM in [5]. The AC50 was 442 nM in [6], 1720 nM in assay [9], 95.1 nM in assay [7] and 140 nM in assay [8].

As for `Cc1onc(C(=O)N2CCN(C(c3ccc(Cl)cc3)c3ccc(Cl)cc3)CC2)c1[N+](=O)[O-]`, the half-maximal activity concentration (AC50) in assay [1] was 963 nM; in assay [3], 103 nM; in assay [4], > 70000 nM (inactive); in assay [5], 687 nM; in assay [7] it was 142 nM; in [8], 207 nM. Besides, in assay [10], the outcome was inactive.
